# Columns and labels:
# Type in all cases: functional
# Staphylococcus aureus [1] = assay: Antibacterial activity against hospital-acquired methicillin-resistant Staphylococcus aureus 152 by microdilution method
# Procedure, shortened: (§1)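 Tigecycline MIC measured in triplicate by broth microdilution following CLSI guidelines. Isolates were stored at −80°C in skim milk and subcultured twice on blood agar before testing.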
# Staphylococcus aureus [2] = assay: Antibacterial activity against community-acquired methicillin-resistant Staphylococcus aureus 144 by microdilution method; procedure, shortened: as §1
# Staphylococcus aureus [3] = assay: Antibacterial activity against methicillin-susceptible Staphylococcus aureus ATCC 29213 by microdilution method; procedure, shortened: as §1
# Staphylococcus aureus [4] = assay: Antibacterial activity against hospital-acquired methicillin-resistant Staphylococcus aureus 56 by microdilution method; procedure, shortened: as §1
# Staphylococcus aureus [5] = assay: Antibacterial activity against community-acquired methicillin-resistant Staphylococcus aureus 147 by microdilution method; procedure, shortened: as §1
compound,measurement,setting,value
C[C@H]1COc2c(N3CCN(C)CC3)c(F)cc3c(=O)c(C(=O)O)cn1c23.C[C@H]1COc2c(N3CCN(C)CC3)c(F)cc3c(=O)c(C(=O)O)cn1c23.O [LEVOFLOXACIN],MIC,Staphylococcus aureus [1],0.25 µg/mL
same,MIC,Staphylococcus aureus [2],0.5 µg/mL
same,MIC,Staphylococcus aureus [3],0.25 µg/mL
same,MIC,Staphylococcus aureus [4],0.25 µg/mL
same,MIC,Staphylococcus aureus [5],8 µg/mL

# Source: ChEMBL document CHEMBL1649261, “Pharmacodynamic profile of tigecycline against methicillin-resistant Staphylococcus aureus in an experimental pneumonia model” (Antimicrob Agents Chemother, 2009)
